Source: PubChem (Sanford-Burnham Center for Chemical Genomics)
In the library only some 2.4% were active in any assay of this set; here they are far more common.
DNMT1 block: inhibitors of human DNMT1; DNMT1 molecular beacon, Hinp1I cleavage, fluorescence; inhibition (reported as % activation of signal), % at 10 µM; 0.83% of 360,000 active; in the data active means inhibition above about 50%
Scp-1 inhibitor: Scp-1 (human) phosphatase inhibition. Recombinant Scp1, phosphopeptide, malachite green phosphate absorbance. AID 493091. 0.88% of 340,000 active. inhibition, % at 20 µM. Q9GZU7;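 active means inhibition above about 50% at 20 µM, limit read from the data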;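 further: plate controls were DMSO wells with enzyme for no effect and wells lacking enzyme for full effect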
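Incubation: 45 min enzyme reaction at room temperature / System: truncated SCP-1 phosphatase (76-261aa) / Reagent: Phospho 17-mer peptide substrate / Buffer or medium: Acidic Tris acetate buffer with magnesium and detergent / Signal: absorbance at 630 nm / Doses: one concentration, 20 µM, with 1.0% DMSO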
STEP inh: blocks human striatal-enriched tyrosine phosphatase. recombinant STEP, OMFP fluorogenic substrate, fluorescence. 0.25% of 360,000 active. inhibition, % at 20 µM;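 active means inhibition at 20 µM, scaled per plate between control wells, above about 37%, limit read from the data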;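 further: 0% = DMSO with enzyme and substrate and 100% = substrate only without enzyme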
Target sequence (P54829 whole entry, looked up): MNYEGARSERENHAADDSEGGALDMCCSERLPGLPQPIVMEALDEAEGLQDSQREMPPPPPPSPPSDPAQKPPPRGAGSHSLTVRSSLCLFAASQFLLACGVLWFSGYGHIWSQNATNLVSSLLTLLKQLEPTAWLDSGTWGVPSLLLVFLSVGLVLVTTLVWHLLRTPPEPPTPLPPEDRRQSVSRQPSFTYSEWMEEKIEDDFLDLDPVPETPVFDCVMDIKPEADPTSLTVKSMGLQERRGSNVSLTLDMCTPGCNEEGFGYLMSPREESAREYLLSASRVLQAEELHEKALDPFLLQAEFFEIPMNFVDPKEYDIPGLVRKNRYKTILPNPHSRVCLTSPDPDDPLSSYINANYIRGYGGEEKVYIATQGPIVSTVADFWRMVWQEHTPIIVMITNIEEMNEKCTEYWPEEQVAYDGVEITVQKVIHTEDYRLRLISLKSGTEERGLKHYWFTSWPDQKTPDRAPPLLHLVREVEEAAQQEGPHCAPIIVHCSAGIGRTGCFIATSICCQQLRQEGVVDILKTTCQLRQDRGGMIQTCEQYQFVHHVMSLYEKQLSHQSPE
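Measure: Control-normalized % inhibition with plate pattern correction | Test system: STEP phosphatase, cell-free reaction | Medium: pH 6.0 Bis-Tris with DTT and Tween 20 | Technique: Fluorescence, 480/540 nm | Times: Reaction 20 min, ambient temperature | Doses: Single compound dose of 20 µM, 1% DMSO final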
LMPTP inh: LMPTP (human) inhibition. 0.22% of 360,000 active. inhibition, % at 20 µM. P24666. AID 651560. recombinant LMPTP-A, OMFP fluorogenic substrate, fluorescence intensity;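 active means compounds that cut the enzyme signal by at least half of the control window in the single-dose screen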;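 further: plate controls were DMSO wells with enzyme plus substrate for no effect and substrate without enzyme for full effect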
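test system = LMPTP-A | amount = 0.625 nM LMPTP-A final | reagent = fluorogenic phosphatase substrate OMFP at 400 µM final | incubation = 50 min at room temperature | benchmarks = no-enzyme low control, uninhibited high control | medium = Bis-Tris pH 6.0, DTT, detergent | signal = fluorescence intensity of OMFP turnover product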
NadD block: inhibitors of Staphylococcus aureus NadD; purified NadD enzyme, colorimetric absorbance read-out; inhibition, % at 20 µM; 0.78% of 360,000 active; AID 602399; in the data active means inhibition above about 26%
SUMO1 PPI mod: SUMO1-SIM interaction modulation | P63165 | SUMO1 binding to a labelled peptide, TR-FRET, 1 h | inhibition, % at 20 µM | 0.33% of 360,000 active; in the data active means inhibition above about 37%
Target sequence (P63165 whole entry, looked up): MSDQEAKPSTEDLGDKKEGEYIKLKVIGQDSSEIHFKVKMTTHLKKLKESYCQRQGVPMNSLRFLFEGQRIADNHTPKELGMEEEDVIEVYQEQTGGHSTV
Scp1 confirm: confirmation of human Scp-1 phosphatase inhibitors. 61% of 2,500 active. recombinant SCP-1 catalytic domain, phosphate release, malachite green absorbance. inhibition, % at 20 µM. shares compounds with Scp-1 inhibitor;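 further: plate controls were DMSO with enzyme for no effect and buffer wells lacking enzyme for full effect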
Scp-1 MG ctr: interferes with malachite green readout, flagging false Scp-1 hits. shares compounds with Scp-1 inhibitor. Colorimetric interference counterscreen, malachite green absorbance 630 nm. apparent inhibition (interference), % at 20 µM. 2,500 tested, under 10 active. AID 540313;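 further: compounds added after enzyme reaction finished so only phosphate colour detection is probed; plate controls were DMSO wells with completed Scp-1 reaction for no effect and substrate wells lacking enzyme for full effect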
Scp-1 Tm shift: validation of human Scp-1 inhibitors by thermal shift binding; shares compounds with Scp-1 inhibitor; Recombinant SCP1, Sypro Orange thermal shift Tm; thermal shift relative to vanadate control, % at 40 µM; 25% of 1,500 active; AID 540329;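 active means substances whose mean melting-temperature shift, as a percentage of the reference inhibitor's shift, reaches about 5.3%, limit read from the data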;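 further: 0% = Tm of DMSO wells and 100% = Tm with sodium orthovanadate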
* hit, by the source's call; / = not tested or not shown.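 How the source made its calls, unless noted: active means inhibition of at least 30% at 20 µM; inactive means the rest.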

SMILES | DNMT1 block | Scp-1 inhibitor | STEP inh | LMPTP inh | NadD block | SUMO1 PPI mod | Scp1 confirm | Scp-1 MG ctr | others
O=C(N/N=C/c1ccc(Cl)cc1)c1cc2c(s1)-c1ccccc1CC2 | 33 | 101* | -3 | 24 | 5 | 3 | 64* | -15 | Scp-1 Tm shift=-18
Cc1ccccc1NC(=O)C(=O)NNC(=O)COc1ccc2ccccc2c1 | 5 | 52* | 23 | 4 | 6 | 7 | 69* | -4 | Scp-1 Tm shift=-16
C[C@H](CO)N1C[C@H](C)[C@@H](CN(C)S(=O)(=O)c2ccccc2)Oc2ccc(NC(=O)Nc3ccccc3)cc2C1=O | -8 | 59* | -2 | 0 | 7 | 3 | 5 | -5
Nc1ccc2ccc(O)cc2c1 | 3 | 33 | -2 | 6 | 10 | 24 | / | /
Cc1ccc(N=C2NC(=O)S/C2=C\c2ccco2)cc1 | 4 | 97* | 35 | 63* | 0 | -3 | 57* | -13 | Scp-1 Tm shift=4
Cc1noc(C)c1NC(=O)Nc1cccc2c1O[C@H](CN(C)S(C)(=O)=O)[C@@H](C)CN([C@H](C)CO)C2=O | 5 | -5 | -1 | -1 | 3 | 2 | / | /
O=C(c1cc(S(=O)(=O)N2CCOCC2)ccc1F)N(Cc1nnc(-c2ccccc2Cl)o1)C1CC1 | 2 | 55* | 2 | -1 | -4 | 0 | -14 | -16
CCC(=O)c1ccc(NC(C)=O)cc1O | -1 | -11 | -1 | 0 | -2 | -1 | / | /
O=C(NCc1ccco1)c1cc(S(=O)(=O)N2CCOCC2)ccc1Br | 1 | 1 | 2 | 1 | -5 | 7 | / | /
O=C(COC(=O)/C=C/c1cccc(Cl)c1)Nc1ccc2[nH]c(=O)[nH]c2c1 | 16 | -1 | -1 | 0 | 3 | 3 | / | /
Cc1ccc(NC(=O)/C=C/c2ccco2)nc1 | 11 | 63* | -3 | 0 | 2 | -11 | 34* | -15 | Scp-1 Tm shift=-5
CCCn1c(N2CCN(CC(=O)c3c[nH]c4ccccc34)CC2)nc2c1c(=O)[nH]c(=O)n2C | -7 | 99* | -2 | -3 | 19 | 1 | -11 | -7
COc1ccc(OC)c(NC(=O)CN(C)CC(=O)Nc2ccccc2Cl)c1 | -1 | 58* | -2 | 0 | 0 | 2 | 7 | -4
CCOC(=O)CC1C(=O)NCCN1S(=O)(=O)c1ccc(F)cc1 (centres undefined) | -2 | -13 | -1 | -1 | -2 | -2 | / | /
CC(C)(C)N1C(=O)c2ccccc2NC(=O)C1C(=O)NCCOc1ccccc1 (centres undefined) | / | / | / | -3 | / | -3 | / | /
Cn1c(=O)c2c(-c3ccccc3)n(-c3ccccc3N)cc2n(C)c1=O | 5 | / | 2 | -1 | 4 | -4 | / | /
Cc1ccc(C)c(C(=O)Nc2ccncc2)c1 | 1 | 78* | 0 | -3 | -1 | 1 | -9 | -10
Cc1cc(C)c(NC(=O)COC(=O)c2cccc3c2C(=O)c2ccccc2C3=O)c(C)c1 | -2 | -8 | 3 | 3 | 8 | -15 | / | /
CCNC(=O)C/C(C)=N/NC(=O)C(=O)Nc1ccc(CC)cc1 | -2 | -5 | 4 | -1 | 2 | 3 | / | /
CC[C@@H](NC(=O)Cn1cc(C)c(=O)[nH]c1=O)c1ccccc1 | 0 | 1 | -2 | -1 | 1 | 0 | / | /
Cc1nnc(SCC(=O)Nc2nsc(-c3ccc(Cl)cc3)n2)s1 | 45 | 70* | 13 | 3 | 5 | -9 | 43* | -15 | Scp-1 Tm shift=-9
Cn1c(=O)c2c(ncn2CC(=O)N2CCN(S(=O)(=O)c3ccc(Cl)cc3)CC2)n(C)c1=O | 1 | 64* | -2 | 0 | 5 | 2 | -13 | -13
CC(C)(C)NCCC(O)c1cc(C(F)(F)F)nc2c(C(F)(F)F)cccc12 (centres undefined) | 3 | -77 | 1 | -3 | -47 | 1 | / | /
CCn1ccc2cc(OC)ccc2c1=S | 3 | 0 | -1 | -2 | -3 | -7 | / | /
C[C@@H]1CN([C@@H](C)CO)C(=O)c2cc(NS(C)(=O)=O)ccc2O[C@@H]1CN(C)Cc1ccc(C(F)(F)F)cc1 | 9 | 58* | -5 | 0 | 1 | -5 | 15 | -2
SMILES | DNMT1 block | Scp-1 inhibitor | STEP inh | LMPTP inh | NadD block | SUMO1 PPI mod | Scp1 confirm | Scp-1 MG ctr | others
O=C(Nc1ccc2c(c1)C(=O)NC2=O)c1cccc(Cl)c1 | 28 | 54* | 22 | 3 | 2 | 3 | 66* | -14 | Scp-1 Tm shift=0
Cc1noc(C)c1COc1ccc(C(=O)OCC(=O)N2c3ccccc3NC(=O)C2(C)C)cc1 | 23 | 69* | -3 | 1 | -2 | 5 | 46* | -21 | Scp-1 Tm shift=-3
C[n+]1ccc(C(=O)N/N=C/c2ccco2)cc1 | 6 | 60* | 1 | -3 | 7 | -10 | -21 | -15
Cc1ccc(C(=O)OCC(=O)Nc2sccc2C(N)=O)cc1NC(=O)c1ccco1 | -3 | 6 | -3 | 16 | 8 | 22 | / | /
C/C=C(\C)C(=O)NCCN1C2=NC[C@H](Cc3ccccc3)N2C[C@@H]1Cc1ccc(OC)cc1 | 1 | 0 | 0 | 1 | -1 | -28 | / | /
COc1ccccc1NC(=O)NNC(=O)C(C)Oc1ccc2ccccc2c1 (centres undefined) | 0 | -8 | -5 | 0 | -1 | 3 | / | /
O=C(NCc1ccccc1Cl)c1ccc(Br)o1 | 0 | -10 | 1 | 0 | -4 | -1 | / | /
O=S(=O)(Nc1ncccn1)c1ccc(NC(=S)NCc2ccco2)cc1 | 3 | -9 | 0 | -2 | -3 | -2 | / | /
CCc1ccc(NC(=O)C(=O)N/N=C(\C)CC(=O)NCc2ccc(Cl)cc2)cc1 | 17 | 80* | -2 | 0 | -8 | -1 | -3 | -10
O=C(C[n+]1ccccc1)Nc1ccc(Cl)c([N+](=O)[O-])c1 | 1 | -2 | 1 | -2 | 7 | -26 | / | /
O=C(NC1CCCCC1)c1cccc2c1C(=O)c1ccc(N3CCCC3)cc1S2(=O)=O | 15 | -7 | -4 | 6 | 10 | -42 | / | /
COc1cccc(OC)c1CNC(=O)CCSCc1ccccc1F | -2 | -3 | -2 | 0 | -10 | -2 | / | /
CCc1nccn1S(=O)(=O)c1ccc(OC)c(C)c1C | 0 | -3 | -2 | -1 | 3 | 2 | / | /
Cc1ccc(CN2C(=O)CCC2C(=O)NC2CCCC2)cc1 (centres undefined) | 1 | 3 | -13 | 1 | -3 | -1 | / | /
